The record followed here is ChEMBL document CHEMBL1144120, “In vitro evaluation of antifungal properties of phenylpropanoids and related compounds acting against dermatophytes” (1999).

Converted amounts (≈) assume the structure as drawn. The source made the active and inactive calls.

Assay [1] has as its system Nannizzia gypsea. Nature of the assay: Antifungal activity against Microsporum gypseum C 115 up to 50 ug/mL by agar dilution method. In kind it is functional, organism-based. The gist of the method:
(§1)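 Dermatophytes were tested by agar dilution on Sabouraud chloramphenicol agar in 96-well plates. DMSO stock solutions were serially two-fold diluted into the medium to give final concentrations of 0.10–50 µg/mL, with DMSO not exceeding 2%. Each well received 5 µL of spore suspension.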

Assay [2] has as its system Microsporum canis. The assay is described as follows: Antifungal activity against Microsporum canis C 112 by agar dilution method. It counts as functional. The gist of the method: as §1
(In agar dilution the substance is mixed into plates at graded concentrations.)

In assay [3] the test system is Trichophyton rubrum. Nature of the assay: Antifungal activity against Trichophyton rubrum C 113 by agar dilution method. It counts as functional. In short, it runs like this: as §1
Assay [4] concerns Aspergillus flavus. The assay is described as follows: Antifungal activity against Aspergillus flavus ATCC 9170 by agar dilution method. It counts as functional, organism-based. In short, it runs like this:
(§2)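 Sabouraud chloramphenicol agar dilution in 96-well plates. Strains were grown on Sabouraud chloramphenicol agar slants for 48 h at 30 °C and suspended in sterile distilled water, adjusted to 10^6 viable cells/mL. DMSO stocks were serially two-fold diluted into the agar to give 0.10–50 µg/mL, with DMSO ≤2% final. 5 µL inoculum per well; incubated 24, 48 or 72 h at 30 °C per control growth; MIC recorded.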

For assay [5], the system named is Trichophyton rubrum. Nature of the assay: Antifungal activity against Trichophyton rubrum C 113 up to 50 ug/mL by agar dilution method. In kind it is functional, organism-based. In short, it runs like this:
as §1

Assay [6] concerns Trichophyton mentagrophytes. The assay is described as follows: Antifungal activity against Trichophyton mentagrophytes ATCC by agar dilution method. It counts as functional. The gist of the method: as §1
Assay [7] has as its system Cryptococcus neoformans. Nature of the assay: Antifungal activity against Cryptococcus neoformans ATCC 32264 by agar dilution method. It counts as functional, organism-based. In short, it runs like this:
as §2

The test system of assay [8] is Epidermophyton floccosum. Nature of the assay: Antifungal activity against Epidermophyton floccosum C 114 up to 50 ug/mL by agar dilution method. In kind it is functional, organism-based. The gist of the method: as §1
The test system of assay [9] is Aspergillus fumigatus. The assay is described as follows: Antifungal activity against Aspergillus fumigatus ATCC 26934 by agar dilution method. It counts as functional, organism-based. The gist of the method: as §2
Assay [10] deals with Saccharomyces cerevisiae. Nature of the assay: Antifungal activity against Saccharomyces cerevisiae ATCC 9763 by agar dilution method. It counts as functional, organism-based. The gist of the method:
as §2

The subject of assay [11] is Nannizzia gypsea. Nature of the assay: Antifungal activity against Microsporum gypseum C 115 by agar dilution method. In kind it is functional. The gist of the method: as §1
Assay [12] deals with Aspergillus niger. The assay is described as follows: Antifungal activity against Aspergillus niger ATCC 9029 by agar dilution method. In kind it is functional, organism-based. The gist of the method: as §2
In assay [13] the test system is Microsporum canis. The assay is described as follows: Antifungal activity against Microsporum canis C 112 up to 50 ug/mL by agar dilution method. In kind it is functional, organism-based. The gist of the method:
as §1

For assay [14], the system named is Trichophyton mentagrophytes. The assay is described as follows: Antifungal activity against Trichophyton mentagrophytes ATCC 9972 up to 50 ug/mL by agar dilution method. In kind it is functional, organism-based. In short, it runs like this: as §1
Assay [15] relates to Epidermophyton floccosum. Nature of the assay: Antifungal activity against Epidermophyton floccosum C 114 by agar dilution method. In kind it is functional. In short, it runs like this:
as §1

For assay [16], the system named is Candida albicans. The assay is described as follows: Antifungal activity against Candida albicans ATCC 10231 by agar dilution method. It counts as functional, organism-based. In short, it runs like this: as §2

For the molecule `CC(Cl)C(=O)c1ccccc1` (stereo unspecified), the outcome in assay [1], in assay [4], in assay [5], in assay [7], in [8] and in assay [9] was inactive. In addition, the outcome in assay [10], in assay [12], in assay [13], in assay [14] and in [16] was inactive. Moreover, the MIC (usually the smallest concentration in the dilution series that meets the test's criterion for growth inhibition) in [2] came to 6.25 µg/mL (≈ 37.1 µM); in [3] it was 12.5 µg/mL (≈ 74.1 µM); in [6], 10 µg/mL (≈ 59.3 µM); in [11] it was 20 µg/mL (≈ 119 µM); in assay [15], 15 µg/mL (≈ 89 µM).

On to `C=CCc1ccc(OC)c(OC)c1` [METHYLEUGENOL], for which the result in assay [1], in assay [4], in [5], in assay [7], in [8] and in assay [9] was inactive. Moreover, the result in assay [10], in assay [12], in [13], in [14] and in assay [16] was inactive. Further, the MIC in assay [2], in assay [3], in [6], in assay [11] and in assay [15] was greater than 50 µg/mL throughout.

As for `COc1cc(C(=O)C(C)Cl)cc(OC)c1OC` (stereo unspecified), the result in assay [1], in assay [4], in assay [5], in assay [7], in [8] and in assay [9] was inactive. The result in [10], in assay [12], in assay [13], in assay [14] and in assay [16] was inactive. Also, the MIC in [2] was found to be 6.25 µg/mL (≈ 24.2 µM); in assay [3], 10 µg/mL (≈ 38.7 µM); in assay [6] it was 15 µg/mL (≈ 58 µM); in assay [11] it was 12.5 µg/mL (≈ 48.3 µM); in [15], 0.5 µg/mL (≈ 1.93 µM).

Take `CCC(=O)c1ccc2c(c1)OCO2`: the result in assay [1], in [4], in assay [5], in assay [7], in [8] and in assay [9] was inactive. Besides, the result in assay [10], in [12], in assay [13], in assay [14] and in assay [16] was inactive. Besides, the minimum inhibitory concentration (MIC) was greater than 50 µg/mL in assay [2]; greater than 50 µg/mL in [3]; greater than 50 µg/mL in assay [6]; greater than 50 µg/mL in [11]; 40 µg/mL (≈ 224 µM) in assay [15].

For `COc1ccc(C(O)C(C)C)cc1OC` (stereo unspecified), the outcome in assay [1], in assay [4], in [5], in assay [7], in assay [8] and in assay [9] was inactive. Also, the outcome in assay [10], in [12], in assay [13], in assay [14] and in assay [16] was inactive. Besides, the MIC in assay [2], in assay [3], in assay [6], in assay [11] and in assay [15] was greater than 50 µg/mL in each case.

With `C=CCc1ccc(O)c(OC)c1` [EUGENOL], the outcome in assay [1], in [4], in assay [5], in [7], in assay [8] and in assay [9] was inactive. In addition, the result in assay [10], in [12], in assay [13], in assay [14] and in [16] was inactive. Further, the minimal inhibitory concentration (MIC) in assay [2], in assay [3], in assay [6], in assay [11] and in assay [15] was greater than 50 µg/mL each time.

With `CCC(O)c1cc(OC)c(OC)c(OC)c1` (stereo unspecified), the result in assay [1], in assay [4], in assay [5], in [7], in assay [8] and in assay [9] was inactive. The outcome in assay [10], in assay [12], in assay [13], in assay [14] and in assay [16] was inactive. In addition, the MIC in assay [2] is 50 µg/mL (≈ 221 µM); in assay [3] it was greater than 50 µg/mL; in [6], greater than 50 µg/mL; in assay [11], greater than 50 µg/mL; in assay [15], 50 µg/mL (≈ 221 µM).

For the molecule `CCC(=O)c1cc(OC)c(OC)c(OC)c1`, the result in assay [1], in assay [4], in [5], in assay [7], in [8] and in assay [9] was inactive. For the same molecule, the result in [10], in assay [12], in [13], in [14] and in [16] was inactive. The MIC in assay [2], in assay [3], in [6], in [11] and in assay [15] was greater than 50 µg/mL in each case.

Consider `CCC(O)c1ccc2c(c1)OCO2` (stereo unspecified), for which the result in assay [1], in assay [4], in assay [5], in [7], in assay [8] and in assay [9] was inactive. For the same molecule, the outcome in assay [10], in [12], in assay [13], in [14] and in assay [16] was inactive. Besides, the MIC in assay [2], in [3], in assay [6], in assay [11] and in assay [15] was greater than 50 µg/mL throughout.

As for `COc1ccc(C(=O)C(C)C)cc1OC`, the result in assay [1], in assay [4], in assay [5], in assay [7], in [8] and in assay [9] was inactive. In addition, the result in [10], in assay [12], in [13], in assay [14] and in assay [16] was inactive. The MIC in [2] was greater than 50 µg/mL; in [3] it was 50 µg/mL (≈ 240 µM); in [6], greater than 50 µg/mL; in [11], greater than 50 µg/mL; in [15], 50 µg/mL (≈ 240 µM).

`CCC(=O)c1ccc(OC)cc1`: the result in [1], in [4], in assay [5], in assay [7], in [8] and in assay [9] was inactive. Moreover, the result in assay [10], in assay [12], in assay [13], in assay [14] and in [16] was inactive. For the same molecule, the minimum inhibitory concentration (MIC) in assay [2], in assay [3], in assay [6], in assay [11] and in assay [15] was greater than 50 µg/mL in each case.

For the molecule `CC(Cl)C(=O)c1cc2ccccc2c2ccccc12` (stereo unspecified), the result in assay [1], in assay [4], in assay [5], in assay [7], in assay [8] and in assay [9] was inactive. Also, the outcome in assay [10], in assay [12], in [14] and in assay [16] was inactive. The MIC is 3 µg/mL (≈ 11.2 µM) in [2]; 1.5 µg/mL (≈ 5.58 µM) in assay [3]; 3 µg/mL (≈ 11.2 µM) in [6]; 10 µg/mL (≈ 37.2 µM) in assay [11]; 15 µg/mL (≈ 55.8 µM) in [15].
